This is a sample that favours compounds with a hit; in the whole collection about 3.1% have one here.
PP1 counter: PP1-alpha (human) inhibition in PP5 counter-screen; P62136; AID 2235; purified PP1alpha, OMFP fluorescence; 320,000 compounds, 0.9% hits; inhibition, % at 6.7 µM;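 active = inhibition above the mean inhibition of all tested compounds plus 3 SD, computed separately for each screening campaign, cut at about 15% in these data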
PP5 inh: PP5 (human) phosphatase inhibition. purified PP5c, OMFP substrate fluorescence. inhibition, % at 6.7 µM. 320,000 compounds, 0.18% hits. AID 1987;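 active = inhibition above the campaign's mean inhibition across all tested compounds plus 3 SD, cut at about 9.5% in these data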
Target sequence (P53041 whole entry, looked up): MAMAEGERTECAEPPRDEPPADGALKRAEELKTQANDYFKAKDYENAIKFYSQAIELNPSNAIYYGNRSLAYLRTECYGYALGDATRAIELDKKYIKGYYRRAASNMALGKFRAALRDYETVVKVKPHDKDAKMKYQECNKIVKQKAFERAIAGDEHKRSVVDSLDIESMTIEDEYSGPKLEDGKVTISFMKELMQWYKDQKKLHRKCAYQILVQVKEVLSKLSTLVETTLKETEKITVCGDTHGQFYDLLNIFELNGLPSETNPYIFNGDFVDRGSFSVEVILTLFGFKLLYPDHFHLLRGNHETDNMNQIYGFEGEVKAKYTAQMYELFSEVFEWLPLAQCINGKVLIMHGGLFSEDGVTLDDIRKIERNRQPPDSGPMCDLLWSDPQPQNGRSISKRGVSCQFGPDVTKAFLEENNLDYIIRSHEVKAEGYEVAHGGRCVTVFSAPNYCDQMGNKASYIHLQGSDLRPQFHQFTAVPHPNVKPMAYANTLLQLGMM
Fh CTSL1 inh: blocks F. hepatica cathepsin L1 in PFM18AAP counter-screen; recombinant F. hepatica cathepsin L1, Z-Leu-Arg-MCA fluorescence; inhibition, % at 5.96 µM; 300,000 compounds, 0.49% hits;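 active = inhibition above the mean of all tested compounds plus 3 SD, set per screening campaign, cut at about 17% in these data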
HCV core dimer: HCV core protein dimerization inhibition; 300,000 compounds, 0.33% hits; inhibition, % at 5 µM; TR-FRET GST/Flag-core106 dimerization, 1536-well; AID 1899;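 active = inhibition above the mean of all tested compounds plus 3 SD, set per screening campaign, cut at about 45% in these data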
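Material: GST/Flag-tagged HCV core106 proteins. Incubation: 4 h, 22.5 °C incubation. Read-out basis: inhibition (%) from 671 over 617 nm ratio. Measured by: TR-FRET, excitation 340 nm, emission 617 and 671 nm.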
NadD block: NadD (S. aureus) enzyme inhibition; purified NadD enzyme, colorimetric absorbance read-out; inhibition, % at 20 µM; 360,000 compounds, 0.78% hits; in the data active = inhibition above about 26%
Myeloid diff 2: promotes myeloid progenitor differentiation; calls only at 10 µM; AID 624256; ER-HoxA9 myeloid progenitors, lysozyme-GFP differentiation, flow cytometry; 360,000 compounds, 1% hits;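 active = normalized GFP-positive differentiation at or above the plate's own cutoff, the solvent-only control mean plus 3 SD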;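 also: cells exposed to compound for four days before flow analysis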
Myeloid diff: myeloid differentiation induction | shares compounds with Myeloid diff 2 | ER-HoxA9 myeloid progenitors, GFP/Mac1 double-positive flow | calls only | 2,300 compounds, 2% hits;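 active = share of green or green-and-red cells above 9 and 9% in run 1 or 4 and 3% in run 2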
GFP autofluor: flagged as fluorescent in myeloid differentiation counter-screen; shares compounds with Myeloid diff 2; ER-HoxA9 myeloid progenitors, no estrogen, GFP autofluorescence flow cytometry; vehicle wells 0%, positive control 100%; fluorescence response, % (concentration not given with the values); 2,300 compounds, 7.4% hits; AID 651707;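 active = over 5% cells positive for green fluorescent reporter, or over 2% positive for both it and APC stain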
Each line names hits and unclear results; the compound was inactive in the other large screens (follow-up assays come after a bar, where shown).

Cc1ccc(OCCOC(=O)c2cc(S(=O)(=O)N3CCCCC3)ccc2N2CCOCC2)cc1	Myeloid diff 2 active (no result: Fh CTSL1 inh, HCV core dimer) | Myeloid diff inactive | GFP autofluor inactive
Cc1ccc(NS(=O)(=O)c2cc3c4c(cccc4c2)C(=O)NC3=O)cc1C	Myeloid diff 2 active | Myeloid diff inactive | GFP autofluor inactive
CN(C(=O)COC(=O)Cn1cnc2ccccc21)C1CCCCC1	none (no result: PP1 counter, PP5 inh, Fh CTSL1 inh, HCV core dimer)
Nc1ccc(N2CCN(c3ccc(F)cc3)CC2)cc1	Myeloid diff 2 active | Myeloid diff inactive | GFP autofluor inactive
Cc1ccc(Oc2ccc(-c3nc(N)nc(N)n3)cc2)cc1	Myeloid diff 2 active | Myeloid diff inactive | GFP autofluor inactive
CC(C)c1cccc(C2=CC(=O)C[C@H](c3ccc4c(c3)OCO4)C2)c1	none (no result: Fh CTSL1 inh, HCV core dimer)
Cn1c(=O)c2cc(NC(=O)CCc3ccc(O)cc3)ccc2n1Cc1cccc(C(F)(F)F)c1	Myeloid diff 2 active (no result: PP1 counter, PP5 inh, Fh CTSL1 inh, HCV core dimer) | Myeloid diff inactive | GFP autofluor inactive
C[C@H](O)[C@@H]1CN2CCc3c([nH]c4ccccc34)[C@@H]2C[C@@H]1N(C)C(=O)Nc1cccc2ccccc12	none (no result: PP1 counter, PP5 inh, Fh CTSL1 inh, HCV core dimer) | Myeloid diff inactive | GFP autofluor inactive
COCc1cc(C)nc2sc(C(=O)N3CCN(c4ccccc4)CC3)c(N)c12	none
CCN(C1CCCCC1)S(=O)(=O)c1ccc(OC)c(C)c1	none
COc1ccc(CN(C)C(=O)[C@H]2O[C@@H](n3cnc4c(N)ncnc43)[C@H](O)[C@@H]2O)cc1OC	none (no result: PP1 counter, PP5 inh, Fh CTSL1 inh, HCV core dimer)
O=c1[nH][nH]cc1C=Nc1ccccc1O	Myeloid diff 2 active | Myeloid diff active | GFP autofluor inactive
N#CC1C(=O)NC(=O)CC12CCCCC2 (stereo not drawn)	none (no result: PP1 counter, PP5 inh, Fh CTSL1 inh, HCV core dimer) | Myeloid diff inactive | GFP autofluor inactive
CCOc1ccccc1C1CC(c2cccs2)=NN1S(C)(=O)=O (stereo not drawn)	Myeloid diff 2 active | Myeloid diff inactive | GFP autofluor 92
COc1cccc(CNC(=O)C2CCCN(c3nc4ccccc4o3)C2)c1 (stereo not drawn)	none | Myeloid diff inactive | GFP autofluor inactive
O=C(O)c1ccccc1NS(=O)(=O)c1ccc(NN=Cc2ccccc2F)c([N+](=O)[O-])c1	none (no result: PP1 counter, PP5 inh, Fh CTSL1 inh, HCV core dimer)
O=C(C[C@H]1C/C=C\CC[C@@H](Cc2ccc(F)cc2)C(=O)O[C@@H](c2ccccc2)CNC1=O)N[C@@H](CO)Cc1ccccc1	none (no result: PP1 counter, PP5 inh, Fh CTSL1 inh, HCV core dimer)
O=C(COC(=O)CNC(=O)C1CCCCC1)Nc1ccccc1OC(F)F	none (no result: PP1 counter, PP5 inh, Fh CTSL1 inh, HCV core dimer)
COc1ccccc1C(c1nnnn1Cc1ccco1)N1CCN(c2cccc(C)c2C)CC1 (stereo not drawn)	none | Myeloid diff inactive | GFP autofluor inactive
Cn1c(=O)[nH]c(=O)c2c1nc(Br)n2Cc1cccc(Br)c1	none | Myeloid diff inactive | GFP autofluor inactive
C[C@@H]1CN([C@H](C)CO)C(=O)c2cc(Br)cnc2O[C@H]1CN(C)C(=O)Nc1ccccc1F	none (no result: PP1 counter, PP5 inh, Fh CTSL1 inh, HCV core dimer)
Cc1ccc(Nc2nc3ccc(Cl)cc3n3cnnc23)cc1F	none
CCCCNC(=O)C1(C)CCCCN1C(=O)c1csnn1 (stereo not drawn)	none (no result: PP1 counter, PP5 inh, Fh CTSL1 inh, HCV core dimer)
CCOc1ccc(/C=C/C(=O)OC(C)C(=O)NC2CCCCC2C)cc1OC (stereo not drawn)	none
O=[N+]([O-])c1ccccc1SN(Cc1ccccc1)c1ccccn1	none | Myeloid diff inactive | GFP autofluor inactive
COc1cc(NC(=S)Nc2ccccn2)c(OC)cc1Cl	none | Myeloid diff inactive | GFP autofluor inactive
O=S(=O)(c1ccc2c(c1)OCCO2)N1CCC(c2nc3ccc(Cl)cc3[nH]2)CC1	none | Myeloid diff inactive | GFP autofluor inactive
Cc1ccc(S(=O)(=O)N(C)C)cc1NC(=O)CN1C(=O)NC2(CCc3ccccc32)C1=O (stereo not drawn)	none (no result: PP1 counter, PP5 inh, Fh CTSL1 inh, HCV core dimer)
Cc1nc(SCC(=O)NCC2CCCO2)c2c3c(sc2n1)CCC3 (stereo not drawn)	none (no result: PP1 counter, PP5 inh, Fh CTSL1 inh, HCV core dimer)
COC(=O)CNC(=O)COc1ccccc1	Myeloid diff 2 active | Myeloid diff inactive | GFP autofluor inactive
CC(C)(C)c1ccc(NC(=O)CC2(C(F)(F)F)OCCO2)cc1	none | Myeloid diff inactive | GFP autofluor inactive
CC1(c2cccc3ccccc23)OC(=O)c2ccccc21 (stereo not drawn)	none (no result: PP1 counter, PP5 inh, Fh CTSL1 inh, HCV core dimer)
O=C(/C=C\Nc1ccccn1)c1ccc(Cl)cc1	Myeloid diff 2 active | Myeloid diff inactive | GFP autofluor inactive
Cc1ccc(Nc2nc(-c3sc(N)nc3C)cs2)cc1	none (no result: PP1 counter, PP5 inh, Fh CTSL1 inh, HCV core dimer)
O=C(N/N=C/C=C/c1ccccc1[N+](=O)[O-])c1ccncc1	none
CC(C)(C)NNC(=S)Nc1ccc(S(=O)(=O)N2CCOCC2)cc1	none | Myeloid diff inactive | GFP autofluor inactive
Cc1cccc2cc(CN(Cc3cccs3)S(=O)(=O)c3ccc4c(c3)OCCO4)c(=O)[nH]c12	none | Myeloid diff inactive | GFP autofluor inactive
Cc1ncc(NS(=O)(=O)c2ccc(N)cc2)nc1C	none (no result: PP1 counter, PP5 inh, Fh CTSL1 inh, HCV core dimer)
COc1ccc(-c2oc3c(c2C#CC2(O)CCCCC2)C(OC(C)=O)CCC3)cc1 (stereo not drawn)	none (no result: PP1 counter, PP5 inh, Fh CTSL1 inh, HCV core dimer)
CCN1C(=O)/C(=C/c2ccc(N3CCCC3)cc2)NC1=S	Myeloid diff 2 active | Myeloid diff inactive | GFP autofluor 93
O=c1[nH][nH]cc1C=Nc1cc(Cl)ccc1O	none | Myeloid diff inactive | GFP autofluor inactive
Cc1ccccc1N(C)S(=O)(=O)c1nnc(NC(=O)c2ccco2)s1	none
COCCCNC(=O)CN(CCc1ccccc1)S(=O)(=O)c1ccccc1	none
C=C1[C@@H](O)[C@H](CC(C)C)N(Cc2ccccc2Br)S1(=O)=O	none (no result: PP1 counter, PP5 inh, Fh CTSL1 inh, HCV core dimer)
CC1CCN(S(=O)(=O)c2ccc(C(C)C)cc2)CC1	Myeloid diff 2 active | Myeloid diff inactive | GFP autofluor 41
O=C(Nc1ccc(Cl)cn1)c1ccc([N+](=O)[O-])o1	Myeloid diff 2 active (no result: PP1 counter, PP5 inh, Fh CTSL1 inh, HCV core dimer) | Myeloid diff inactive | GFP autofluor inactive
COc1cc2c(cc1N/C=C(\C#N)c1nc(-c3ccc(F)cc3)cs1)oc1ccccc12	Myeloid diff 2 active | Myeloid diff inactive | GFP autofluor 7.2
COC(=O)c1cccc(C(=O)Nc2ccc(F)cc2)n1	none | Myeloid diff inactive | GFP autofluor inactive
CCc1nc2ccc(C(=O)N(CC)CCN(C)C)cn2c1N(C=O)CCC(C)C	none (no result: PP1 counter, PP5 inh, Fh CTSL1 inh, HCV core dimer)
COc1cccc(NC(=O)CN(C)C(=O)CC2CCCC2)c1	none (no result: PP1 counter, PP5 inh, Fh CTSL1 inh, HCV core dimer) | Myeloid diff inactive | GFP autofluor inactive
Cc1cccc(-n2c(C)cc(C=C3C(=O)c4ccccc4C3=O)c2C)c1	none | Myeloid diff inactive | GFP autofluor inactive
COc1ccc(-c2[nH]ncc2N=Nc2ccccc2)cc1	none
CC(C)(C)c1cc(Cl)c(O)c(NC(=S)NC(=O)c2cccnc2)c1	Myeloid diff 2 active | Myeloid diff inactive | GFP autofluor inactive
